High-throughput results (PubChem)
Most compounds without a hit are left out; they make up all but 2.5% or so of the library.
SENP8 block-1: SENP8 protease inhibitors, primary screen, biochemical, luminescence; Sentrin-specific protease 8 (Homo sapiens), Q96LD8; purified SENP8, Z-RLRGG-aminoluciferin cleavage; inhibition, % at 10 µM; 1.2% of 330,000 active; in the data active = inhibition above about 50%
SENP6 block: SENP6 protease inhibitors, primary screen, biochemical, luminescence, uHTS. inhibition, % at 10 µM. AID 2599, 2010. 1.8% of 330,000 active. Recombinant SENP6 catalytic domain, aminoluciferin luminescence. Sentrin-specific protease 6 (Homo sapiens), Q9GZR1;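 active = inhibition above about 50% at the single tested dose, limit read from the data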;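 also: plate controls were DMSO wells with enzyme for no effect and DMSO wells lacking enzyme for full effect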
SENP8 block-2: human SENP8 protease inhibitors, primary screen, biochemical, fluorescence, Nedd8 protein substrate, uHTS | Sentrin-specific protease 8 (Homo sapiens), Q96LD8 | 0.64% of 360,000 active | inhibition, % at 20 µM | recombinant SENP8 | AID 602440, 2012; in the data active = inhibition mostly above about 40%, no sharp cut-off; inactive = mostly below about 27%
SENP7 inh: SENP7 protease inhibitors, primary screen, biochemical, luminescence, uHTS; AID 434973, 2010; 1.5% of 330,000 active; Sentrin-specific protease 7 (Homo sapiens), Q9BQF6; inhibition, % at 5 µM; recombinant SENP7, Z-RLRGG-aminoluciferin luminescence, 40 min;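 active = inhibition above about 50% at the single test dose, limit read from the data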;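 also: plate controls were DMSO with enzyme for no effect and no enzyme buffer wells for full effect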
Target sequence (Q9BQF6 706-1050 limits assumed): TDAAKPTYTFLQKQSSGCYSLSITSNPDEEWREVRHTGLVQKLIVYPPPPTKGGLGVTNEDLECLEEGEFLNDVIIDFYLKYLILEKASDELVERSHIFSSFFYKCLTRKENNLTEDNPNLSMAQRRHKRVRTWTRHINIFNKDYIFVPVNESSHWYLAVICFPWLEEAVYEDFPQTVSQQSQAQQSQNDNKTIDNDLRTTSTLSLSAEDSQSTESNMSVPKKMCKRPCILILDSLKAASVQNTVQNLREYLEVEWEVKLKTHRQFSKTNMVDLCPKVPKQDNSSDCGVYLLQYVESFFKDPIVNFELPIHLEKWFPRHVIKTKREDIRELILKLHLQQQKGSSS
SENP1 FRET inh: human SENP1 catalytic domain inhibitors, primary screen, biochemical, FRET, uHTS. 0.21% of 360,000 active. recombinant SENP1 catalytic domain, CyPet-SUMO1-YPet FRET cleavage. inhibition, % at 10 µM. AID 624204, 2012. Sentrin-specific protease 1 (Homo sapiens), Q9P0U3;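 active = inhibition at least 30% at 10 µM, raw YFP signal under a set limit, fluorescence ratio 0.5 to 1.5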;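 also: 0% = enzyme with DMSO and 100% = no enzyme wells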
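material = recombinant human SENP1 catalytic domain, His6-tagged | quantity = 20 pM enzyme | reagent = 25 nM SUMO1 FRET substrate | compound dosing = 10 µM single point, 0.5% DMSO | timing = 50 min enzyme reaction, room temperature, light-protected | detection = FRET, CFP and YFP emission | control set = no-enzyme low, enzyme-DMSO high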
SENP8 confirm: SENP8 protease inhibitors, retest, confirmation, biochemical, luminescence, single concentration; shares compounds with SENP7 inh; Recombinant SENP8, Z-RLRGG-aminoluciferin luminescence, 60 min; inhibition, % at 12.5 µM; 40% of 6,200 active;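 active = mean inhibition across replicates above about 50%, limit read from the data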
SENP6 conf: SENP6 protease inhibitors, confirmation, biochemical, luminescence, single concentration; shares compounds with SENP7 inh; inhibition, % at 12.5 µM; AID 488915, 2010; recombinant SENP6, Z-RLRGG-aminoluciferin luminescence; 58% of 6,200 active
SENP7 confirm: SENP7 protease inhibitors, retest, confirmation, biochemical, luminescence, single concentration; recombinant SENP7, Z-RLRGG-aminoluciferin luminescence, 40 min; inhibition, % at 12.5 µM; 69% of 6,200 active; AID 488917, 2010; shares compounds with SENP7 inh
Casp3 select: caspase-3 protease inhibitors, confirmation, selectivity assay for SENP inhibitor project, biochemical, single concentration; shares compounds with SENP7 inh; purified caspase-3, Z-DEVD-aminoluciferin luminescence, 60 min; inhibition, % at 12.5 µM; 60% of 6,200 active;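 active = mean inhibition above about 50%, limit read from the data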;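 also: plate controls were enzyme with DMSO for no effect and wells without caspase-3 for full effect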
Target sequence (P42574 28-227 limits assumed): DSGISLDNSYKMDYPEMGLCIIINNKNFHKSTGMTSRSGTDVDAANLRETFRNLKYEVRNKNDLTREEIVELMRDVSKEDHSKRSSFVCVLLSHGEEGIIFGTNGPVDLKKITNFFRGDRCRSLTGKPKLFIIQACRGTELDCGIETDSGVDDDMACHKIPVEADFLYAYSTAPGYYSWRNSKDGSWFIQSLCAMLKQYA
SENP luc ctr: counter-screen for SENP inhibitors: luminescence interference | 39% of 6,200 active | shares compounds with SENP7 inh | inhibition, % at 12.5 µM | Pre-incubated SENP8/Z-RLRGG-aminoluciferin, luciferase luminescence interference;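 active = mean inhibition above about 50% when retested at one dose, limit read from the data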;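 also: plate controls were DMSO wells with completed reaction for no effect and substrate without enzyme for full effect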
* marks the source's active call; other numbers are inactive results; . = no result given.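 The calls were made as follows, unless noted: active = mean inhibition above about 50% in the one-dose retest (limit read from the data); inactive = the rest.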

SMILES | SENP8 block-1 | SENP6 block | SENP8 block-2 | SENP7 inh | SENP1 FRET inh | SENP8 confirm | SENP6 conf | SENP7 confirm | Casp3 select | SENP luc ctr
CCC(C)Sc1ccc([C@@H]2[C@@H]3C(=O)N(CC)C(=O)[C@@H]3[C@]3(C(=O)OC)CCCCN23)cc1 (stereo partly specified) | -18 | -22 | 13 | -15 | -1 | . | . | . | . | .
C/C(=N\NC(=O)c1ccc2ccccc2c1)c1cccs1 | 70* | 84* | -4 | 83* | 2 | 54* | 53* | 93* | 84* | 10
Cc1ccc(C(=O)Nc2ccc3c(c2)CCC3)o1 | 68* | 82* | 9 | 80* | 0 | 72* | 68* | 92* | 82* | 78*
Cc1nc2ccc(S(=O)(=O)Nc3ccc(-c4nc5cccnc5s4)cc3)cc2s1 | 4 | 9 | -417 | 7 | -32 | . | . | . | . | .
COc1cc2cc(NC(C)=O)cc(NCc3ccccc3)c2cc1OC | 70* | 75* | -313 | 47 | -2 | 10 | 31 | 13 | 6 | -7
Cc1ccc(C(=O)Nc2ccc(O)cc2C(=O)O)cc1C | 25 | 46 | 18 | 24 | 1 | . | . | . | . | .
Cc1cc(C)n(C)c(=O)c1C#N | 5 | -6 | -22 | 11 | 2 | . | . | . | . | .
Cc1ccccc1-c1nnc(-c2ccccc2C)o1 | 58* | 77* | 1 | 85* | 0 | 13 | 29 | 63* | 41 | 11
Cc1cc2c(SCC(=O)NCC3CCCO3)ncnc2s1 (stereo unspecified) | -1 | -11 | -2 | -6 | 0 | . | . | . | . | .
NC(=S)Nc1cccc2cccnc12 | 3 | -4 | 5 | 4 | 1 | . | . | . | . | .
CCOc1ccc(C(=O)Nc2ccccc2N2CCN(C(=O)c3ccccc3)CC2)cc1[N+](=O)[O-] | -5 | -7 | 7 | -8 | 1 | . | . | . | . | .
CCOC(=O)c1sc(NC(=O)c2ccc(S(=O)(=O)N(C)C)cc2)cc1C | -4 | -3 | -4 | 4 | 2 | . | . | . | . | .
Cc1ncoc1C(=O)Nc1ccc(Oc2ccccc2)cc1 | 32 | 62* | 12 | 56* | 3 | 51* | 46 | 78* | 44 | 62*
COc1cccc(/C=N/NC(=O)C(=O)N/N=C/c2cccc(OC)c2O)c1O | . | . | 3 | . | 3 | . | . | . | . | .
O=C(O)c1cccc(NC(=O)c2cccc(S(=O)(=O)N3CCc4ccccc43)c2)c1 | 22 | 54* | 4 | 0 | 0 | 41 | 37 | 70* | 3 | 43
CCC(=NCc1ccccc1)c1c(C(F)(F)F)[nH]n(-c2nc3ccccc3s2)c1=O | 60* | 85* | 7 | 89* | 2 | 18 | 12 | 20 | 64* | 49
O=C(O)c1cccc(C(=O)Nc2cccc(NC(=O)C3CCCO3)c2)c1 (stereo unspecified) | 42 | 57* | 6 | 49 | 1 | 74* | 71* | 91* | 67* | 47
Oc1ccc(/C=N/N2CCN(C3c4ccccc4-c4ccccc43)CC2)c(O)c1 | -5 | 1 | 11 | -6 | 1 | . | . | . | . | .
Cc1cc(C)c(NC(=O)CNC(=O)COC(=O)CN2C(=O)NC3(CCCC3)C2=O)c(C)c1 | -4 | -12 | 9 | -15 | -1 | . | . | . | . | .
Cc1ccc(NC(=O)CCc2c(C)nn(-c3ccc(N4CCCCC4)nn3)c2C)cc1F | 38 | 56* | -42 | 31 | 3 | 61* | 53* | 77* | 38 | 10
CC(=O)N1CCN(C2=Nc3cccc4cccc2c34)CC1 | 67* | 81* | -125 | 4 | -23 | 3 | 13 | 7 | 4 | 5
CC1Cc2cc(/C=C3/SC(N4CCC(C(N)=O)CC4)=NC3=O)ccc2O1 (stereo unspecified) | -13 | -14 | -71 | -8 | -5 | . | . | . | . | .
CCOc1ccc(-n2cc(-c3ccc(OC)c(OC)c3)[nH]c2=S)cc1 | 53* | 73* | 0 | -1 | 0 | 7 | 46 | 36 | 23 | 12
COc1ccc(-c2nnc(-c3ccccc3)o2)cc1OC | 35 | 58* | -304 | 64* | 0 | 50 | 50 | 84* | 76* | 68*
CCNc1nc(OC)nc(SCC(=O)Nc2ccccc2)n1 | 4 | -28 | 5 | -4 | 0 | . | . | . | . | .
SMILES | SENP8 block-1 | SENP6 block | SENP8 block-2 | SENP7 inh | SENP1 FRET inh | SENP8 confirm | SENP6 conf | SENP7 confirm | Casp3 select | SENP luc ctr
O=C(OCc1csc(-c2ccccc2)n1)c1ccccc1O | 88* | 92* | 12 | 91* | 2 | 86* | 92* | 99* | 82* | 40
O=C(Nc1nc2cc3c(cc2s1)OCCO3)c1ccco1 | 96* | 97* | -465 | 100* | -2 | 97* | 98* | 102* | 97* | 96*
Cc1nnc(NCc2ccco2)s1 | -2 | 5 | 19 | 11 | 3 | . | . | . | . | .
CCc1nnc(NS(=O)(=O)c2ccc(NC(=O)c3ccc(C#N)cc3)cc2)s1 | -4 | 1 | 3 | -3 | 3 | . | . | . | . | .
C[C@H](NC(=O)c1cc2cc(Cl)ccc2n1C)C(=O)N1CCC[C@H]1C(=O)O | -11 | -16 | 13 | 10 | -1 | . | . | . | . | .
COc1ccc(C(=O)c2c(C(F)(F)F)oc3c2C(=O)c2ccccc2C3=O)cc1 | 47 | 70* | 81* | 27 | 4 | 27 | 70* | 15 | 72* | -6
Oc1cc(Br)ccc1C=Nc1ccc(N2CCCCC2)cc1 | 35 | 11 | 22 | 53* | 63 | 15 | 26 | 2 | 48 | 0
CC(C)(C)c1cc(C(=O)Nc2cccnc2)cc(C(=O)Nc2cccnc2)c1 | -8 | -23 | 20 | -2 | -1 | . | . | . | . | .
O=C(NC(Cc1ccccc1)C(=O)O)/C(=C/c1ccc([N+](=O)[O-])cc1)NC(=O)c1ccco1 (stereo unspecified) | -10 | -14 | 7 | -5 | 20 | . | . | . | . | .
Cc1cc[n+](C2=C([O-])c3ccccc3C(=O)/C2=N\S(=O)(=O)c2cccs2)cc1C | 39 | 60* | 29 | 16 | 1 | 18 | 30 | 11 | 1 | 3
O=c1cc(-c2ccccc2)oc2ccc(Cl)cc12 | . | . | 20 | . | -1 | . | . | . | . | .
